Measurements gathered from unrelated publications.
Lines come from different studies, so protocols differ.
CHRM5: Muscarinic acetylcholine receptor M5 (CHRM5, Homo sapiens, UniProt P08912)
TPR: Trypanothione reductase (TPR, Trypanosoma cruzi, UniProt P28593)

SMILES	target	assay	conditions	measurement	value
C[C@H](NC(=O)Cc1ccccc1)C(=O)N[C@H](Cc1c[nH]c2ccccc12)C(=O)NCCc1ccccc1	Bombesin receptor subtype-3 (Brs3, Mus musculus, UniProt O54798)	calcium signal, agonist, fluorescence		EC50	0.0333 µM
C=CCn1c2cc(OC(=O)CCCCN3CCN(Cc4cccc(C)c4)CC3)ccc2c2ccnc(C)c21	Cholinesterase (BCHE, Homo sapiens, UniProt P06276)	enzyme activity, inhibitor, Ellman		IC50	0.251 µM
Nc1c2c(nc3ccccc13)CCCC2	Ribosyldihydronicotinamide dehydrogenase [quinone] (NQO2, Homo sapiens, UniProt P16083)	enzyme activity, inhibitor, absorbance		IC50	3 µM
CCCCc1cc2cc(-n3nc(C)c4c3CC(C)(C)CC4=O)cc(N[C@H]3CC[C@H](O)CC3)c2c(=O)[nH]1	Heat shock protein HSP 90-beta (HSP90AB1, Homo sapiens, UniProt P08238)	ligand displacement, FP		IC50	0.186 µM
OC[C@H]1O[C@H]([S-])[C@H](O)[C@@H](O)[C@@H]1O.[Au+]	Tyrosine-protein phosphatase non-receptor type 12 (PTPN12, Homo sapiens, UniProt Q05209)	enzyme activity, inhibitor, fluorescence		IC50	8 µM
CSCC[C@H](NC(=O)[C@H](CCC(N)=O)NC(=O)[C@H](C)NC(=O)[C@H](CO)NC(=O)[C@@H](N)CO)C(=O)N[C@@H](CC(N)=O)C(=O)N[C@@H](CC(C)C)C(=O)N[C@@H](CC(N)=O)C(=O)N[C@H](C(=O)N[C@@H](Cc1ccccc1)C(=O)N[C@@H](CC(C)C)C(=O)N[C@@H](CC(N)=O)C(=O)O)[C@@H](C)O	1-deoxy-D-xylulose 5-phosphate reductoisomerase (Escherichia coli K-12, UniProt P45568)	enzyme activity, inhibitor, absorbance	with preincubation	IC50	266 µM
CC(C)(O)[C@@H](Nc1nc(Cl)nc2c1ncn2[C@H]1[C@H](O)[C@H](O)[C@]2(CO)C[C@H]12)C1CC1	CHRM5	ligand displacement, radioligand		Ki	2730 nM
O=C(O)c1ccccc1-c1c2cc(Br)c(=O)cc-2oc2[c]([Hg+])c(O)c(Br)cc12	Proteinase K (PROK, Engyodontium album, UniProt P06873)	binding, ITC		Kd	~3000 µM
C[C@H](N)Cn1ncc2ccc3c(c21)CCCO3	Serotonin 4 (5-HT4) receptor (Sus scrofa, UniProt Q6Q253)	ligand displacement, radioligand		IC50	30.3 µM
c1ccc2c(c1)CCc1ccccc1C2OCCN1CCNCC1	TPR	enzyme activity, inhibitor, absorbance		IC50	51.5 µM
CC(C)C[C@H](NC(=O)[C@H](Cc1ccccc1)NC(=O)c1cnccn1)B(O)O	Plasma kallikrein (KLKB1, Homo sapiens, UniProt P03952)	enzyme activity, inhibitor		IC50	2 µM
Cc1cc(O)cc(C)c1C[C@H](N)C(=O)N[C@H](C)C(=O)N[C@@H](Cc1ccccc1)C(=O)N[C@@H](CCCN)C(N)=O	Mu-type opioid receptor (OPRM1, Cavia porcellus, UniProt P97266)	ligand displacement, radioligand	cell membranes	Ki	0.033 nM
CC(C)(C)[C@H](Nc1nc(Cl)nc2c1ncn2[C@H]1[C@H](O)[C@H](O)[C@]2(CO)C[C@H]12)C1CC1	CHRM5	ligand displacement, radioligand		Ki	> 6200 nM
c1ccc(CCCN2CCN(CCOC(c3ccccc3)c3ccccc3)CC2)cc1	TPR	enzyme activity, inhibitor, absorbance		IC50	10.9 µM
Cc1cc(C)c2[nH]c(=O)c(CN(CCO)C(=S)Nc3ccc(O)cc3)cc2c1	Beta-glucuronidase (uidA, Escherichia coli, UniProt P05804)	enzyme activity, inhibitor		EC50	4.5 µM
